KCC2 mod = modulators of human KCC2 chloride dependent transport | Q9H2X9 | KCC2 cells, thallium flux FluoZin-2 fluorescence | B-score of Tl+ flux slope (higher = more flux/activation; lower = inhibition) at 10 µM | hit rate 2.2% among 190,000 | AID 1456;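 active = thallium flux slope and its plate-corrected score both differing from the plate sample mean at a set confidence after two filtering rounds, in either direction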;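 also: slope of fluorescence scaled to starting intensity during 10 to 20 s after thallium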
KCNQ1 block = human KCNQ1 channel inhibition; CHO-K1 KCNQ1, FluxOR thallium flux fluorescence; active compounds read high; B-score at 10 µM; hit rate 1.3% among 310,000;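 active = compounds whose thallium flux B-score, printed positive for inhibition, exceeds three library SD while starting fluorescence stays within three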;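 also: channel opened by potassium depolarization with thallium stimulus after 20 min compound exposure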
Target sequence (P51787 whole entry, looked up): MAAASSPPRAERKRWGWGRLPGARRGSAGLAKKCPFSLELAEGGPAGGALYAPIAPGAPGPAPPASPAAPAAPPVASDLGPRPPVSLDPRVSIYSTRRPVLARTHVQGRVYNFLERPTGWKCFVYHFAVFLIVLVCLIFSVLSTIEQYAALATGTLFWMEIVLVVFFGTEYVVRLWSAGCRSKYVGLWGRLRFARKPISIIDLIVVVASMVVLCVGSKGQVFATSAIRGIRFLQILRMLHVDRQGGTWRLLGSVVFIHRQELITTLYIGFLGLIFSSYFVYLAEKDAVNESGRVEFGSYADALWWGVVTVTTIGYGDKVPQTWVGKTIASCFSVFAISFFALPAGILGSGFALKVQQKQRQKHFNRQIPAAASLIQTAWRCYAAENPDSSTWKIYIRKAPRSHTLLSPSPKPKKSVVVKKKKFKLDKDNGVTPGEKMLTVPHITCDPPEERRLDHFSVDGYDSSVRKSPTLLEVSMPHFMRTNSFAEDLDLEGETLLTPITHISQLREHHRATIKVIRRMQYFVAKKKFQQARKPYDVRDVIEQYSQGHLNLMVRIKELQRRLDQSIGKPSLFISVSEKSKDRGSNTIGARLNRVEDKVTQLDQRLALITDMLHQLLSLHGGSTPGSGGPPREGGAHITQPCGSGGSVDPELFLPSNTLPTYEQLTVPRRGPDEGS
hERG protect = hERG (human) protection from proarrhythmic block; activation (rescue from dofetilide block), less the hit threshold, % at 10 µM; Q12809; hit rate 0.51% among 310,000; CHO-hERG, FluxOR thallium flux, dofetilide IC70 present;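 active = activation above the mean of controls blocked by dofetilide plus 5 SD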;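 also: thallium influx through hERG after potassium depolarization seen as dye fluorescence rise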
KCNK3 block = human KCNK3 channel inhibition, primary screen; CHO-KCNK3 thallium flux, FluxOR fluorescence; active compounds read low; AID 602410; B-score at 10 µM; O14649; hit rate 0.84% among 340,000;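 active = B-score under library mean minus 4 SD, starting fluorescence ratio at most library mean plus 5 SD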;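 also: more negative B-score means stronger inhibition of thallium flux through KCNK3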
KCNK9 inh = human KCNK9 channel inhibition. Q9NPC2. HEK293 KCNK9, FluxOR thallium flux fluorescence; active compounds read low. B-score at 10 µM. hit rate 1.2% among 310,000;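 active = ratio B-score over 3 SD below the library mean, with starting fluorescence within 5 SD of its mean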;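 also: negative B-score means less thallium flux so channel inhibition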
KCNQ1 act = potentiates or activates the human KCNQ1 potassium channel; P51787; hit rate 0.35% among 310,000; B-score at 10 µM; CHO-K1 KCNQ1, thallium flux FluxOR fluorescence; active compounds read high; AID 2648;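 active = fluorescence ratio B-score, a plate-corrected score, at least three library SD, with initial intensity B-score within 5 SD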
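Material: CHO-K1 cells stably expressing KCNQ1. Medium: assay buffer for compound exposure, DMSO matched across wells. Reagent: K+/Tl+ depolarizing stimulus. Compound dosing: single-concentration screen. Times: 37 °C overnight plating, 90-min dark dye load, 20-min compound pretreatment. Technique: FluxOR Tl+ flux fluorescence.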
KCNQ1 block val = human KCNQ1 channel inhibition, validation assay; KCNQ1 cell line, FluxOR thallium flux fluorescence; shares compounds with KCNQ1 block; hit rate 93% among 1,600; AID 588353; inhibition, % at 10 µM;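 active = primary screen active, with duplicate mean exceeding buffer control mean plus 3 SD of buffer wells, cut at about 28% in these data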;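 also: 0% = buffer control ratio and 100% = XE991 inhibitor control ratio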
CHO Tl flux = counter-screen for KCNQ1 inhibitors: effect in parental CHO cells; shares compounds with KCNQ1 block; parental CHO-K1, FluxOR thallium flux fluorescence ratio; active compounds read low; zero means no signal rise above baseline; fluorescence ratio (Tl flux) at 10 µM; hit rate 21% among 1,600; AID 588366;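 active = mean of duplicate thallium-flux fluorescence ratios in parental host cells more than 5 SD below the buffer control mean, cut at about 0.38 in these data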;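 also: ratio is peak minus minimum fluorescence divided by baseline fluorescence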
KCNQ1 ephys val = confirmation of human KCNQ1 potassium channel inhibitors by electrophysiology. shares compounds with KCNQ1 block. KCNQ1-CHO cells, automated patch clamp current. calls only at 10 µM. hit rate 20% among 490;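 active = KCNQ1 current drop exceeding 3 SD of negative control wells, seen in both duplicate runs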;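 also: steady state current during a 2 s step from -80 to +40 mV; negative values mean current inhibition and positive values mean potentiation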
KCNQ2 spec = selectivity of KCNQ1 inhibitors: inhibition of rat KCNQ2 channel. shares compounds with KCNQ1 block. KCNQ2 cells, FluxOR thallium flux fluorescence. inhibition, % at 10 µM. hit rate 71% among 1,600;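 active = mean percent inhibition of the KCNQ2 thallium signal more than 5 SD above the buffer-only control wells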;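 also: KCNQ2 expressed in CHO cells; 0% = buffer control wells and 100% = XE-991 inhibitor control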
KCNQ1 KCNE1 spec = KCNQ1 inhibitor that also blocks human KCNQ1/KCNE1 channel. KCNQ1/KCNE1 cells, FluxOR thallium flux fluorescence. hit rate 77% among 1,600. AID 652147. inhibition, % at 10 µM. shares compounds with KCNQ1 block;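 active = mean percent inhibition of duplicate wells above the buffer-only control mean plus 3 SD of those controls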;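 also: 0% = buffer only wells and 100% = XE-991 inhibitor control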
KCNK9 block conf = confirmation of human KCNK9 potassium channel inhibitors | shares compounds with KCNK9 inh | HEK293 KCNK9 cells, FluxOR thallium flux fluorescence | inhibition, % at 10 µM | hit rate 43% among 4,900;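 active = thallium signal inhibited by more than 5 SD of the compound-free buffer control wells, on both duplicate plates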;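 also: 0% = assay buffer control wells without compound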
Kir2-1 spec = tests whether KCNK9 modulators also affect mouse Kir2.1 | inhibition, % at 10 µM | shares compounds with KCNK9 inh | hit rate 4% among 4,900 | Kir2.1 cells, FluxOR thallium flux fluorescence;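 active = thallium signal drop more than 5 SD beyond the mean of the no-compound control wells, seen in both duplicate plates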;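 also: signal is fluorescence rise after thallium addition divided by baseline fluorescence; plate controls were assay buffer only for no effect and full block by chlorpromazine control for full effect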
KCNK9 uninduced = non-induced cell nonspecific activity of KCNK9 modulators. inhibition, % at 10 µM. hit rate 40% among 4,900. shares compounds with KCNK9 inh. non-induced KCNK9-HEK293, FluxOR thallium flux. AID 492997;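 active = thallium signal drop beyond 5 SD of the untreated control mean, on both duplicate plates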;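 also: plate controls were buffer only IC0 wells for no effect and SID17386958 at its maximal inhibitory level for full effect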
* = called active by the depositor; i = inactive; . = not tested or not shown; + = active, no number. A selection: hits, their analogues and other compounds. The true share with any hit is near 4.1%.

SMILES	KCC2 mod	KCNQ1 block	hERG protect	KCNK3 block	KCNK9 inh	KCNQ1 act	KCNQ1 block val	CHO Tl flux	KCNQ2 spec	KCNQ1 KCNE1 spec	KCNK9 block conf	Kir2-1 spec	KCNK9 uninduced	others
CCOc1ccccc1C(=O)OCC(=O)Nc1cc(Cl)ccc1Oc1ccccc1	-0.456	8*	-8.9	i	-8.12*	i	87.0*	0.411	76.3%*	106.5%*	32.0%*	i	39.5%*
COc1cc(NC(=O)Nc2cccc([N+](=O)[O-])c2)cc(OC)c1	0.144	i	-4.7	i	i	i	.	.	.	.	.	.	.
O=C1c2[nH]nc(-c3ccccc3O)c2C(c2ccccc2F)N1Cc1ccco1 (configuration not stated)	.	9*	-15.8	-9.12*	-14.8*	i	126.5*	0.406	77.7%*	116.0%*	73.0%*	i	33.0%*
CC(=O)Nc1ccc(C2CC(c3ccc(Cl)cc3)=NN2c2ccccc2)cc1 (configuration not stated)	.	i	-5.5	i	i	i	.	.	.	.	.	.	.
CCOc1ccc(S(=O)(=O)N2CCN(Cc3ccc4c(c3)OCO4)CC2)cc1Cl	.	i	-5.3	i	i	i	.	.	.	.	i	i	i
CC(=O)/C(N=Nc1cccc(C(F)(F)F)c1)=C(\C)O	0.0385	i	-3.6	i	i	i	.	.	.	.	.	.	.
COc1ccc(NC(=O)c2cc(S(=O)(=O)N3CCCCC3)ccc2C)cc1S(=O)(=O)N1CCOCC1	.	.	.	i	.	.	.	.	.	.	.	.	.
CN(C)/C=N/c1nc(-c2ccc3ccccc3c2)cs1	.	i	-7.2	i	i	i	.	.	.	.	i	i	i
CCc1c(C#N)c(SCCC(=O)Nc2ccc(C)cc2)nc2c1C(=O)CC(C)(C)C2	0.352	7*	-12.4	i	i	i	93.0*	0.516	83.0%*	56.5%*	i	i	i	KCNQ1 ephys val=i
CC(C)c1ccc(NC(=O)c2sccc2-n2cccc2)cc1	0.426	6*	-4.4	i	-11.5*	i	128.5*	0.396	114.3%*	178.5%*	46.5%*	i	43.5%*	KCNQ1 ephys val=+
CCN1CCN(S(=O)(=O)c2cccc3nsnc23)CC1	0.0269	i	-4.4	i	i	i	.	.	.	.	.	.	.
CCCN(CC(=O)Nc1cc(Cl)cc(Cl)c1)CC(=O)Nc1ccc(F)c(F)c1F	0.989	6*	-9.5	i	-13.3*	i	132.0*	0.331*	119.3%*	159.0%*	55.0%*	i	46.5%*
Clc1ccccc1CSc1cc2c(nn1)-c1ccccc1CC2	-0.367	9*	-15.2	i	-11.1*	i	81.5*	0.403	97.3%*	128.0%*	46.0%*	i	43.0%*
CC(C)CC(C(=O)Nc1oc(-c2ccco2)c(-c2ccco2)c1C#N)N1C(=O)c2ccccc2C1=O (configuration not stated)	0.0164	9*	2.8	-10.9*	-10.7*	i	112.0*	0.418	88.3%*	65.0%*	71.5%*	i	26.5%*	KCNQ1 ephys val=i
CC1CC(C)CN(C(=O)C2CCN(S(=O)(=O)c3c(Cl)cccc3Cl)CC2)C1 (configuration not stated)	.	i	-9.1	i	i	i	.	.	.	.	.	.	.
O=C(c1cccnc1)C1CCCN(Cc2nc(Cc3ccccc3F)no2)C1 (configuration not stated)	-0.793	i	-6.8	i	i	i	.	.	.	.	.	.	.
COc1ccc(F)cc1S(=O)(=O)N1CCN(Cc2ccc3c(c2)OCO3)CC1	0.805	i	-10.2	i	i	i	.	.	.	.	i	i	i
Cc1ccccc1S(=O)(=O)N1C[C@H]2CON(C)[C@H]2C[C@H]1c1cccc(-c2ccc(C#N)cc2)c1	.	.	.	i	.	.	.	.	.	.	.	.	.
COc1ccc(-c2[nH]c(-c3cc(OC)c4c(c3)OCO4)nc2-c2ccccc2)cc1	-0.548	9*	-27.8	i	-9.04*	i	151.5*	0.339*	131.3%*	185.5%*	38.5%*	i	32.0%*
Cc1ccc(C(=O)OCc2ccc3c(c2)OCO3)cc1S(=O)(=O)N1CCCCC1	.	7*	-8.4	i	-13.1*	i	74.5*	0.413	84.7%*	77.5%*	41.0%*	i	36.5%*
O=C(Nc1ccc(Cl)c(Cl)c1)N1CCSC1c1ccco1 (configuration not stated)	-1.44	10*	-10.3	i	-11.2*	i	111.0*	0.368*	i	118.5%*	53.0%*	i	i
CN(CC(=O)Nc1cc(S(=O)(=O)N2CCCC2)ccc1Cl)Cc1nc2ccccc2c(=O)[nH]1	.	.	.	i	.	.	.	.	.	.	.	.	.
CN(C(=O)CSc1nc(-c2ccc(C(C)(C)C)cc2)c(C#N)c(=O)[nH]1)C1CCCCC1	.	7*	-14.6	i	i	i	54.5*	0.416	79.3%*	i	i	i	29.0%*
CN(C)c1ccc(C=NC(CO)C(O)c2ccc([N+](=O)[O-])cc2)cc1 (configuration not stated)	-0.304	i	-3.9	i	i	i	.	.	.	.	.	.	.
N#Cc1c(NC(=O)Cn2c(=O)oc3ccccc32)oc(-c2ccccc2)c1-c1ccccc1	-1.29	12*	-6.5	i	-8.2*	i	63.5*	0.449	i	i	i	i	i
CC(C)N(Cc1ccccc1)C(=O)COC(=O)CCC(=O)c1ccc(F)cc1	.	.	.	i	.	.	.	.	.	.	.	.	.
COc1cc(C(=O)NC(=S)Nc2ccccc2N2CCCC2)cc(OC)c1OC	.	i	-11.2	i	i	i	.	.	.	.	i	i	i
O=C(Nc1ccc(Oc2cccc3ccccc23)cc1)c1ccco1	-1.63	11*	-12.3	i	-13.6*	i	160.5*	0.287*	i	+	53.5%*	i	31.0%*
CN1/C(=C\C(=O)Nc2cccc(Cl)c2)C(C)(C)c2ccccc21	-0.852	9*	-13.7	i	-8.22*	i	120.0*	0.388	125.3%*	169.0%*	45.0%*	i	33.5%*	KCNQ1 ephys val=i

High-throughput results from PubChem.
